From ChEMBL document CHEMBL4627281, “A small molecule inhibitor of PCSK9 that antagonizes LDL receptor binding via interaction with a cryptic PCSK9 binding groove” (Bioorg Med Chem, 2020)
Active and inactive are the calls of the source. The calls are words filed in the database; no cut-off is given here.

Experiments:
[1] = Cmax in C57BL/6 mouse at 20 mg/kg, po administered as single dose measured upto 24 hrs by LC-MS/MS analysis; format: ADME, organism-based; set-up: dose 20 mg/kg, route oral; conditions: in vivo
How it was run: (§1)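 Male C57BL/6 mice, single dose: IV 5 mg/kg in 85% saline/10% Solutol HS15/5% DMSO; SC 20 mg/kg in same vehicle; PO 20 mg/kg in 1% methylcellulose in water. About 110 µL blood taken into K2EDTA by retro-orbital puncture (terminal bleed by cardiac puncture under isoflurane) at 0.033–24 h. Plasma spun at 2000 g, 5 min, 4 °C, stored near −70 °C; n = 3 per route.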

[2] = test system: PCSK9/LDLR (Homo sapiens), Q8NBP7+P01130 [D374Y]; experiment: Inhibition of PCSK9 D374Y mutant (unknown origin) and LDLR protein-protein interaction in human HepG2 cells assessed as increase in Bodipy FL-labelled LDL uptake preincubated for 16 hrs followed by Bodipy FL-labelled LDL addition and measured after 4 hrs by fluorescence assay; format: cell-based
How it was run: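 HepG2 cells seeded at 2 × 10^5 cells/mL and attached overnight, then incubated 16 h with PCSK9-D374Y (2 μg/mL) plus compound (0.1 or 1 µM). Medium replaced with 10 μg/mL Bodipy FL LDL for 4 h. Cells washed with warm PBS; fluorescence read at ex 485/em 530 nm. Mean ± S.D.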

[3] = Terminal half life in CD1 mouse at 0.4 mg/kg, iv administered as cassette dose measured upto 24 hrs by LC-MS/MS analysis; format: ADME, organism-based; conditions: in vivo, read-out: beta t1/2 (converted)
How it was run: (§2)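 Male CD1 mice (second cassette 28–29 g, 7–8 weeks) given one IV 5-in-1 cassette at 0.4 mg/kg per compound in 5% DMAC/5% Solutol HS15/90% saline. Blood (~20 µL) into K2EDTA from the facial vein at 0.083–24 h, terminal bleed by cardiac puncture under isoflurane. Blood diluted with deionised water, stored at −80 °C, analysed by positive-ESI mass spectrometry.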

[4] = Terminal half life in C57BL/6 mouse at 5 mg/kg, iv administered as single dose measured upto 24 hrs by LC-MS/MS analysis; format: ADME, organism-based; conditions: in vivo, read-out: beta t1/2 (converted); how it was run: as §1
[5] = Clearance in CD1 mouse at 0.4 mg/kg, iv administered as cassette dose measured upto 24 hrs by LC-MS/MS analysis; format: ADME, organism-based; conditions: in vivo; how it was run: as §2
[6] = Toxicity in C57BL/6 mouse assessed as change in behavior at 3.28 to 16.4 mg/kg/day, sc administered daily for 14 days; format: organism-based; conditions: in vivo, 336 h
[7] = Plasma concentration in C57BL/6 mouse at 20 mg/kg, sc administered as single dose measured after 24 hrs by LC-MS/MS analysis; format: ADME, organism-based; how it was run: as §1
[8] = target: Proto-oncogene tyrosine-protein kinase Src (Homo sapiens, UniProt P12931); experiment: Inhibition of recombinant human full-length N-terminal GST-tagged SRC (1 to 536 residues) expressed in baculovirus expression system using FAM-labelled P4 peptide as substrate preincubated for 10 mins followed by substrate addition and measured after 1 hr in presence of ATP by fluorescence assay
Chain of Proto-oncogene tyrosine-protein kinase Src (P12931 2-536 limits assumed): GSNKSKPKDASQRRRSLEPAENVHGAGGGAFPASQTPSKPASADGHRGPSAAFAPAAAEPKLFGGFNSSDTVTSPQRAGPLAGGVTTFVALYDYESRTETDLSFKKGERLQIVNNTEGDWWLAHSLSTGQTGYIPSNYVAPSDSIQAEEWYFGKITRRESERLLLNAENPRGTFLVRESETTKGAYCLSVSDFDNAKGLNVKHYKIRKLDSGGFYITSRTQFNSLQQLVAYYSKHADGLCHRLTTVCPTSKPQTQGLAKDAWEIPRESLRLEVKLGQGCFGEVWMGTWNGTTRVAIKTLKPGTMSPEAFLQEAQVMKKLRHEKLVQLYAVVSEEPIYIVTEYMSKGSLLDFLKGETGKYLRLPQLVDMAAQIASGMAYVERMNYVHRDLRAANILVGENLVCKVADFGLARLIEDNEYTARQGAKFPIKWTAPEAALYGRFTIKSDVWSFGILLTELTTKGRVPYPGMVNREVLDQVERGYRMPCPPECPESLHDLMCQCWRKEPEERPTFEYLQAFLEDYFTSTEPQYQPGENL

[9] = AUClast in CD1 mouse at 0.4 mg/kg, iv administered as cassette dose measured upto 24 hrs by LC-MS/MS analysis; format: ADME, organism-based; set-up: time < 24 hr, dose 0.4 mg/kg, route intravenous; conditions: in vivo; how it was run: as §2
[10] = AUClast in C57BL/6 mouse at 20 mg/kg, po administered as single dose measured upto 24 hrs by LC-MS/MS analysis; format: ADME, organism-based; set-up: dose 20 mg/kg, time < 24 hr, route oral; conditions: in vivo; how it was run: as §1
[11] = test system: Mus musculus; experiment: Antihyperlipidemic activity in PCSK9 knockout C57BL/6 mouse assessed as decrease in total cholesterol level at 16.4 mg/kg/day, sc administered daily for 14 days and measured on day 15 by colorimetric method; format: functional, organism-based
How it was run: (§3)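 Female C57BL/6 wild-type or PCSK9−/− mice (8–16 weeks), acclimatised 7 days, 5 per group, dosed SC daily for 14 days at 3.28 or 16.4 mg/kg/day in 5% DMSO/95% saline, or vehicle alone. Blood taken into EDTA on days 0, 5, 10 and 15; plasma from 2500 g spin, stored at −20 °C. Total cholesterol and triglycerides read by colorimetric kits, PCSK9 by mouse ELISA; unpaired two-tailed t test against vehicle.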

[12] = Volume of distribution at steady state in CD1 mouse at 0.4 mg/kg, iv administered as cassette dose measured upto 24 hrs by LC-MS/MS analysis; format: ADME, organism-based; conditions: in vivo, read-out: Vdss; how it was run: as §2
[13] = AUCinfinity in C57BL/6 mouse at 5 mg/kg, iv administered as single dose measured upto 24 hrs by LC-MS/MS analysis; format: ADME, organism-based; set-up: dose 5 mg/kg, route intravenous, time infinity; conditions: in vivo; how it was run: as §1
[14] = AUClast in C57BL/6 mouse at 20 mg/kg, sc administered as single dose measured upto 24 hrs by LC-MS/MS analysis; format: ADME, organism-based; set-up: dose 20 mg/kg, time < 24 hr, route subcutaneous; conditions: in vivo; how it was run: as §1
[15] = Tmax in C57BL/6 mouse at 20 mg/kg, sc administered as single dose measured upto 24 hrs by LC-MS/MS analysis; format: ADME, organism-based; conditions: in vivo; how it was run: as §1
[16] = test system: Mus musculus; experiment: Antihyperlipidemic activity in C57BL/6 mouse assessed as decrease in total cholesterol level at 16.4 mg/kg/day, sc administered daily for 14 days and measured on day 15 by colorimetric method relative to control; format: functional; set-up: scale not given: the % may be the effect or the level left; how it was run: as §3
[17] = Mean residence time (0 to infinity) in CD1 mouse at 0.4 mg/kg, iv administered as cassette dose measured upto 24 hrs by LC-MS analysis; format: ADME, organism-based; conditions: in vivo; how it was run: as §2
[18] = Terminal half life in C57BL/6 mouse at 20 mg/kg, sc administered as single dose measured upto 24 hrs by LC-MS/MS analysis; format: ADME, organism-based; conditions: in vivo, read-out: beta t1/2 (converted); how it was run: as §1
[19] = Time at which plasma concentration exceeds in vitro IC50 for inhibition of recombinant human His-tagged PCSK9 interaction with recombinant LDLR AB domain (unknown origin) in C57BL/6 mouse at 20 mg/kg, sc administered as single dose; format: organism-based; conditions: in vivo
[20] = Clearance in C57BL/6 mouse at 5 mg/kg, iv administered as single dose measured upto 24 hrs by LC-MS/MS analysis; format: ADME, organism-based; conditions: in vivo; how it was run: as §1
[21] = target: Proprotein convertase subtilisin/kexin type 9 (Homo sapiens) (UniProt Q8NBP7); experiment: Binding affinity to biotinylated recombinant human PCSK9 at 0.2 to 0.4 uM incubated for 2 mins followed by further incubation for 10 mins by biolayer interferometry
Chain of Proprotein convertase subtilisin/kexin type 9 (Homo sapiens) (Q8NBP7 31-152 limits assumed): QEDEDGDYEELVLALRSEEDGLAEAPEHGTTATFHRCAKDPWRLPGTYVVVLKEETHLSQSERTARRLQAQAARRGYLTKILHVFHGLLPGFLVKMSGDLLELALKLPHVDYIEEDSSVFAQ
Chain of Proprotein convertase subtilisin/kexin type 9 (Homo sapiens) (Q8NBP7 153-692 limits assumed): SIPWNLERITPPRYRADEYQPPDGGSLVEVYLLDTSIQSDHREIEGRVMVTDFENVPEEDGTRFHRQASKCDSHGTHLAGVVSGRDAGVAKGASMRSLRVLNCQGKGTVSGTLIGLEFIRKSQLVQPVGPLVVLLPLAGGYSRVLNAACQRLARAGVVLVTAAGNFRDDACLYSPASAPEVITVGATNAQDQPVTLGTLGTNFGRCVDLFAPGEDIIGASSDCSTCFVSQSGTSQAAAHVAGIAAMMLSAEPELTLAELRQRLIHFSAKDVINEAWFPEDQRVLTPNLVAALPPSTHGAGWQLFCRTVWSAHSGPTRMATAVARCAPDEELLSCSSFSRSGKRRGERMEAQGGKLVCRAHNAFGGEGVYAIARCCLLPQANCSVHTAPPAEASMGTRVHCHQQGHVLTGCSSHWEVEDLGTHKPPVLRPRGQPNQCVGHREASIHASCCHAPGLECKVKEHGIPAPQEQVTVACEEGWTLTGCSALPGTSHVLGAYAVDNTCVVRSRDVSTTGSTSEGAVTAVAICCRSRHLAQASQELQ
How it was run: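 Biolayer interferometry: biotinylated PCSK9 (27 µg/mL) loaded onto a Super Streptavidin biosensor and blocked with biocytin. Compound (0.2–25.6 µM) associated for 2 min, then dissociated for 10 min. Background signal subtracted to remove non-specific binding.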

[22] = Toxicity in C57BL/6 mouse assessed as change in body weight at 3.28 to 16.4 mg/kg/day, sc administered daily for 14 days; format: organism-based; conditions: in vivo, 336 h
[23] = Volume of distribution at steady state in C57BL/6 mouse at 5 mg/kg, iv administered as single dose measured upto 24 hrs by LC-MS/MS analysis; format: ADME, organism-based; conditions: in vivo, read-out: Vdss; how it was run: as §1

Structure (SMILES): Cc1cn(-c2cc(CN3CCC[C@H](N)C3)cc(NC(=O)c3ccc(C)c(Oc4ccccc4)c3)c2)cn1
- Cmax [1]: 52.6 ng/mL
- inhibition [2]: Dose-dependent effect
- half-life [3]: 1540 min
- half-life [4]: 592 min
- clearance [5]: 5 mL/min/kg
- Activity [6]: Non-Toxic
- concentration at 24 h [7]: 93 nM
- IC50 [8]: > 10 µM
- AUC(0-t) at 24 h [9]: 722 ng·h/mL
- AUC(0-t) at 24 h [10]: 92.3 ng·h/mL
- Activity [11]: inactive
- Vd [12]: 9.13 L/kg
- AUC(0-inf) [13]: 4600 ng·h/mL
- AUC(0-t) at 24 h [14]: 16100 ng·h/mL
- Tmax [15]: 1 h
- Activity [16]: 10%
- MRT inf [17]: 34.9 h
- half-life [18]: 328 min
- T>IC50 [19]: >= 16 hr
- clearance [20]: 18.2 mL/min/kg
- Activity [21]: inactive
- Activity [22]: Non-Toxic
- Vd [23]: 3.87 L/kg
